Assay outcomes as filed in PubChem BioAssay.
Shown are actives, neighbours in structure and some others; about 4.1% of the full set was active somewhere.
TbMetRS inhib: Trypanosoma brucei MetRS inhibition; purified T. brucei MetRS, ATP depletion, Kinase-Glo luminescence; inhibition, % at 11.9 µM; actives 0.4% (n = 360,000);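 active = inhibition above a per-plate cutoff of the control wells' mean inhibition plus 3 SD, cut at about 5.5% in these data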;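 also: 0% = DMSO wells median and 100% = median of wells with control inhibitor compound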
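Dosing: 11.9 µM single point; system: parasite MetRS enzyme; technique: luminescence of leftover ATP; times: 15 min enzyme-compound preincubation, 2 h reaction, 10 min detection, 25 °C; replicates: each compound tested once; read-out basis: percent inhibition relative to median high and low control wells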
H9c2 TAG inh: inhibitors of triacylglycerol accumulation; H9c2 cells, Nile Red lipid (TAG) fluorescence; cells loaded with 200 µM oleic acid; inhibition, % at 12.5 µM; actives 0.66% (n = 230,000); AID 651582;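 active = pattern-corrected inhibition of lipid staining of at least 50% with the nuclear-stain viability signal not falling by more than 50%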;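 also: 0% = DMSO wells and 100% = triacsin C control wells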
AHR act: human AHR activation. P35869. AHR-responsive luciferase reporter cells, luminescence. activation, % at 5 µM. actives 2.5% (n = 320,000); in the data active = activation above about 47%;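 also: 0% = vehicle wells and 100% = reference agonist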
Target sequence (P35869 whole entry, looked up): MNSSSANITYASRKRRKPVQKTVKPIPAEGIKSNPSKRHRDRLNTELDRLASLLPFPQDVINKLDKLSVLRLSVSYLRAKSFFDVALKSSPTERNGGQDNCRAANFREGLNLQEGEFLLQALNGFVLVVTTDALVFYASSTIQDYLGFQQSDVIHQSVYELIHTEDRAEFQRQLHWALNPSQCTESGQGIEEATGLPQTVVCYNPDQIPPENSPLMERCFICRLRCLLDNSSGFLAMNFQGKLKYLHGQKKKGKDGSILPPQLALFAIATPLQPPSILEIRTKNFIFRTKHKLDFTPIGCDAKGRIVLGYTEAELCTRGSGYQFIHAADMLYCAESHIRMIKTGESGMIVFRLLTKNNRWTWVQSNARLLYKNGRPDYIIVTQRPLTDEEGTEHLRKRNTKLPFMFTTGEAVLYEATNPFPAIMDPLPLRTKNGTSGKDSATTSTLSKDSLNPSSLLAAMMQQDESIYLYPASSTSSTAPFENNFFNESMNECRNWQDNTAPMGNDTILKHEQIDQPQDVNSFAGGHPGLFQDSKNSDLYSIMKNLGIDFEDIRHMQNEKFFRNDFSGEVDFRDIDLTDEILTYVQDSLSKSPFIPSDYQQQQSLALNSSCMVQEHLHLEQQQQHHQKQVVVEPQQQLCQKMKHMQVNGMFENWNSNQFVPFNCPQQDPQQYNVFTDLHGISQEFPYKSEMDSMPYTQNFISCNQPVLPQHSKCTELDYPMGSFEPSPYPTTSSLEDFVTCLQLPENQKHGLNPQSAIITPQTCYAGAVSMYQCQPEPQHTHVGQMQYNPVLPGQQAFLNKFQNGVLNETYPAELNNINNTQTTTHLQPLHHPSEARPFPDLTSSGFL
SMARCA2 act: activators of SMARCA2 function | MG213 cells, MMTV-luciferase reporter, dexamethasone, overnight | activation, % at 9.1 µM | actives 1% (n = 370,000); in the data active = activation above about 7.8%;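 also: 0% = vehicle wells and 100% = reference activator wells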
Efflux pump inh: antifungal efflux pump inhibition, Nile Red retention; S. cerevisiae Candida pump triplex; actives 0.44% (n = 330,000); inhibition, % at 10 µM;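 active = plate passing quality check with inhibition over a set limit, or well fluorescence over plate mean plus 4 SD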;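 also: Nile Red retained in pooled yeast measured as flow cytometry median fluorescence; 0% = buffer negative control and 100% = Enniatin B positive control; higher means more Nile Red kept so more efflux inhibition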
Active calls of the source: *; nt = no result shown.

SMILES	TbMetRS inhib	H9c2 TAG inh	AHR act	SMARCA2 act	Efflux pump inh
C=CCNC(=O)NC[C@@]1(C(=O)OC)CC(=O)N(C)[C@@H]1c1ccccc1	nt	nt	nt	-3	nt
O=c1c2[nH]c3ccc(F)cc3c2nc2n1CCS2	0	-3	32	-1	0
Cc1ccc(C(=O)NCCCNC(=O)c2ccco2)cc1	-1	nt	-2	3	0
CCNc1nc(C)nc2c1oc1ccccc12	-1	nt	14	1	0
C=C(NC(=O)C(=C)NC(=O)c1csc(C2=NC3c4csc(n4)C4NC(=O)c5csc(n5)C([C@@](C)(O)C(C)O)NC(=O)C5CSC(=N5)/C(=C\C)NC(=O)C(C(C)O)NC(=O)c5csc(n5)[C@]3(CC2)NC(=O)C(C)NC(=O)C(=C)NC(=O)C(C)NC(=O)C(C(C)CC)NC2C=Cc3c(C(C)O)cc(nc3C2O)C(=O)OC4C)n1)C(N)=O (some centres undefined)	nt	nt	-6	nt	1.1*
O=C(CC(NC(=O)c1ccccc1Cl)c1ccccc1)Nc1ccc2c(c1)OCO2 (centres undefined)	0	nt	60*	-3	0
Cc1noc(C)c1NC(=O)Nc1ccc2c(c1)C(=O)N(C)[C@H]1CC[C@H](CC(=O)NCc3ccc(Cl)cc3)O[C@@H]1CO2	nt	nt	nt	-3	nt
CCOC(=O)C1=NOC(C(=O)NCCO)(C(=O)C2CC2)C1 (centres undefined)	nt	nt	nt	1	nt
Cc1cccc(NC(=O)c2ccc3c(c2)OCCO3)n1	0	1	10	nt	0
S=c1nccc(-c2ccc3c(c2)CCO3)[nH]1	-1	-2	13	-3	0
O=C(NCCc1c[nH]c2ccccc12)OCc1cn(Cc2cc(F)ccc2F)nn1	nt	nt	nt	0	nt
COc1ccc(OCc2cc(C(=O)N3CCCC(O)C3)no2)c2ccccc12 (centres undefined)	0	-8	52*	2	0
COc1ccc2sc(-c3ccccc3OC)c(C#CCCO)c2c1	0	-9	74*	-1	0
COc1ccc2nc(NC(=O)Nc3cccc4ccccc34)sc2c1	-1	30	64*	2	0
COc1cccc(/C=N/NC(N)=S)c1OCc1ccccc1Cl	-1	nt	50*	-1	0
CCN(CC)c1ccc(/C=N/Nc2nn[nH]n2)cc1	-1	7	3	-5	0
O=C(N/N=C/c1ccc(Cl)cc1)Nc1ccccc1	-1	4	67*	1	0
Cc1ccc(C(=O)n2ccc3ccc(-c4ccc5ccn(Cc6ccc(C#N)cc6)c5c4)cc32)cc1	nt	nt	nt	-1	nt
N#Cc1sc2nc3c(cc2c1N)CCCC3	0	-5	-3	4	0
O=C(COc1ccccc1)Nc1nc(-c2ccncc2)cs1	0	0	6	-3	0
COc1ccc(-c2cc(N)n(S(=O)(=O)Cc3ccccc3)n2)c(OC)c1	-1	-1	62*	-3	1
CC(C)[C@H](NC(=O)c1ccccc1)C(=O)N1CCC[C@H]1C(=O)NCc1ccccc1	nt	nt	nt	0	nt
COc1ccc(C(=O)O/N=C(\N)c2cccc(C)c2)cc1OC	0	nt	-1	4	0
COc1ccc([N+](=O)[O-])cc1NC(=O)CSc1nccc(C)n1	0	15	69*	-4	0
CCOC(=O)[C@]12CCCCC/C=C\1N(CCc1ccc(Cl)cc1)C(=O)[C@H]2CC(=O)N1CCC(c2ccccc2)CC1	nt	nt	nt	-2	nt
SMILES	TbMetRS inhib	H9c2 TAG inh	AHR act	SMARCA2 act	Efflux pump inh
COCCNC(=O)c1ccccc1NC(=O)Nc1ccccc1	-1	-4	6	-3	0
COc1cc(C(=O)Nc2cccc3cccnc23)cc(OC)c1OC	-1	-9	12	-1	0
COc1ccccc1C(=O)N=c1sc2c(C)ccc(OC)c2n1C	0	-30	62*	4	0
CC(C)(C)N/N=C1\CC(c2ccccc2)Oc2ccccc21 (centres undefined)	0	-27	5	3	0
COc1cccc(/C=N\NC(=O)c2sc(N)nc2C)c1OC	1	6	60*	-2	0
O=C(NNC1=Nc2ccccc2SC1)c1cccc([N+](=O)[O-])c1	1	-5	49*	-4	0
O=C(Nc1cccc(F)c1)c1ccc2c(c1)OCO2	-1	0	56*	1	0
C=CCN1C(=O)[C@@H](CC(=O)NCCCC)[C@]2(C(=O)OCC)CCCCC/C=C/12	nt	nt	nt	-1	nt
CCS(=O)(=O)N1Cc2ccccc2CC1C(=O)Nc1ccc(NC(C)=O)cc1 (centres undefined)	0	-9	1	-1	0
N#CCSc1ccsc1C(=O)Nc1ccc(F)cc1	-1	nt	50*	-2	0
COc1cccc(OC)c1C(=O)Nc1nnc(-c2cccs2)s1	0	-11	26	-2	0
O=C(Nc1ccccc1O)c1ccc([N+](=O)[O-])cc1	-1	nt	70*	-2	0
Cc1ccc2c(c1)C(CS(=O)(=O)NCCc1ccccc1)NC2 (centres undefined)	nt	nt	nt	-3	nt
O=C(Nc1cccc(C(F)(F)F)c1)Oc1ccc(Cl)c2cccnc12	-1	nt	49*	-9	0
COC(=O)[C@]12CCCCC=C1N(Cc1ccc(OC)cc1)C(=O)[C@@H]2CC(=O)NCCC(C)C	nt	nt	nt	-1	nt
c1ccc(-c2csc(Nc3cccnc3)n2)cc1	-1	4	31	4	0
COc1cc(/C=N/NC(N)=S)cc(Br)c1OCc1ccccc1F	-1	nt	54*	-8	0
C=CCn1c(=N)n(CC(=O)c2ccc(Br)s2)c2ccccc21	2	nt	80*	1	0
COc1nc(OC)nc(N2CCC(C(=O)NCc3ccccc3OC)CC2)n1	nt	nt	nt	-6	nt
Nn1c(SCC(=O)Nc2ccccc2-c2ccccc2)nnc1-c1cc(-c2ccccc2)n[nH]1	nt	nt	nt	-6	nt
CCOc1ncccc1C(=O)NNC(=O)c1ccccc1-n1cccc1	0	1	61*	2	1
CC(=O)Nc1ccc(S(=O)(=O)NC2=C(N3CCN(c4ccc(F)cc4)CC3)C(=O)c3ccccc3C2=O)cc1	0	nt	85*	-4	0
O=C(NCCN1CCOCC1)c1cc(-c2cccs2)on1	0	nt	62*	-1	0
CCN(CC)CCNc1cc(C)nc2c1C(=O)C(=O)C=C2N1CCCCC1	0	82*	5	-8	0
Cc1cc(C)cc(Nc2nc3ccccc3c(=O)[nH]2)c1	4	12	77*	-4	0
COc1ccc(NC(=O)c2ccc(-c3ccccc3C(F)(F)F)o2)cc1	0	-12	5	7.9*	nt
O=C(COc1ccccc1)Nc1nc2ccccc2[nH]1	1	-4	4	7.8*	0
Cc1cc(C)nc(-n2nc(C)c(C3(O)C(=O)Nc4ccccc43)c2N)n1 (centres undefined)	-1	nt	56*	2	0
O=C(N[C@@H](Cc1cccnc1)C(=O)N1CCC[C@H]1C(=O)NCc1ccccc1)c1ccccc1	nt	nt	nt	-1	nt
CCCCNc1c(-c2cccc(-c3cc(C(C)=O)cs3)c2)nc2cc(C)ccn12	-1	-6	55*	3	0
